Experimental findings from ChEMBL document CHEMBL3085745, “Plakinamine M, a steroidal alkaloid from the marine sponge Corticium sp” (2013) are described below.

In general, MIC refers to the lowest concentration found to suppress growth. Lower therefore signals inhibition by little substance.

For experiment [1], the system named is Escherichia coli. Description: Antibacterial activity against Escherichia coli at 50 ug/mL. Format: functional, organism-based.
In experiment [2] the test system is Bacillus subtilis. Description: Antibacterial activity against Bacillus subtilis at 50 ug/mL. Type of experiment: functional, organism-based.
The subject of experiment [3] is Mycobacterium tuberculosis. Description: Antimycobacterial activity against Mycobacterium tuberculosis H37Ra ATCC 25177 after 4 days by MTT assay. Type of experiment: functional. To be noted: H37Ra ATCC 25177, 96 h. The gist of the method: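 Inoculum from a frozen bacterial pellet diluted into fresh medium to a final 5×10⁵ CFU/mL, dispensed onto compound in quadruplicate wells. DMSO-only wells served as negative control and rifampicin at 250 ng/mL as positive control. Incubated 4 days at 37 °C, then MTT added for a further 12 h. After subtracting media-only blanks, % inhibition = (1 − Σtest/Σcontrol)×100.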
(In general: Tetrazolium assays rely on reduction of a dye to a coloured formazan, in cell work by metabolically active cells.)

Experiment [4] deals with Candida albicans. The experiment in a line: Antifungal activity against Candida albicans at 50 ug/mL. Format: functional, organism-based.
The test system of experiment [5] is Staphylococcus aureus. The experiment in a line: Antibacterial activity against Staphylococcus aureus at 50 ug/mL. Type of experiment: functional, organism-based.

The structures appear in SMILES notation. Values after ≈ are worked out from the molar mass of the structure shown. Active and inactive are the calls of the source. The rule behind the calls is not given here.

As for `CC(C)/C(=C\C[C@@H](C)[C@H]1CC[C@H]2C3=CC[C@H]4C[C@H](N(C)C)CC[C@]4(C)[C@H]3CC[C@]12C)CCN(C)C`, the result in experiment [1], in experiment [2] and in experiment [5] was inactive. Moreover, in experiment [3], the MIC came out at 3.6 µg/mL (≈ 7.46 µM). Moreover, the outcome in experiment [4] was Active.
For the molecule `CC(C)/C(=C\C[C@@H](C)[C@H]1CC[C@H]2C3=CC[C@H]4C[C@H](N(C)C)[C@@H](O)C[C@]4(C)[C@H]3CC[C@]12C)CCN(C)C`, the outcome in experiment [1], in experiment [2] and in experiment [5] was inactive. Besides, 15.8 µg/mL (≈ 31.7 µM) was the least that counted as inhibitory in experiment [3] (MIC). Further, in experiment [4], the outcome was Active.
